Reference: ChEMBL document CHEMBL1122590, “Dibenz[b,e]oxepinalkanoic acids as nonsteroidal antiinflammatory agents. 4. Synthesis and evaluation of 4-(4,10-dihydro-10-oxothieno[3,2-c] [1]benzoxepin-8-yl)butanol and -butyric acid and related derivatives” (1984)

Key:
Mus musculus [1] = assay: Ability to inhibit phenylquinone induced writhing in mouse at dose 25 mg/Kg administered per orally; settings: po
Rattus norvegicus [2] = assay: Ability to inhibit Carrageenan-induced paw edema in rat administered per orally; format: functional; settings: for ED50: po
Method in brief: (§1)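 Male Wistar rats, 130-200 g, groups of 7-10, fasted overnight with water available. Oral dosing in 10 mL/kg of aqueous Tween 80 suspension (oils in emulphor/alcohol/water 1:1:8) at 1, 2 and/or 4 h before subplantar injection of 0.1 mL of 1% carrageenan into left hind paw. Paw volume by mercury displacement at 0 and 3 h; % edema inhibition vs vehicle; ED50 by linear regression from at least three doses.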

Rattus norvegicus [3] = assay: Ability to inhibit Carrageenan-induced paw edema in rat at dose 20 mg/Kg administered per orally; format: functional; settings: po
Method in brief: as §1

Mus musculus [4] = assay: Ability to inhibit phenylquinone induced writhing in mouse administered per orally; settings: po
Rattus norvegicus [5] = assay: Ability to inhibit Carrageenan-induced paw edema in rat at a dose of 20 mg/kg administered per orally; format: functional; settings: route oral
Method in brief: as §1

Rattus norvegicus [6] = assay: Ability to inhibit gastric irritation in rat administered per orally; format: functional; settings: Stomach, po
Method in brief: (§2)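 Groups of 10 male Wistar rats, 150-175 g, fasted 48 h with water available, dosed orally (10 mL/kg vehicle as Tween 80 suspension or emulphor/alcohol/water). Time course: sacrifice at 3, 5 and 7 h. Stomachs and intestines examined; any erosion, ulcer or perforation scored ulcerogenic. Four doses at peak time; ED50 = dose giving irritation in 50% of animals, by linear regression.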

Rattus norvegicus [7] = assay: Ability to inhibit Carrageenan-induced paw edema in rat administered perorally; format: functional; settings: po
Method in brief: as §1

Mus musculus [8] = assay: Ability to inhibit phenylquinone induced writhing in mouse administered perorally; settings: po
Mus musculus [9] = assay: Ability to inhibit phenylquinone induced writhing, in mouse at dose 25 mg/Kg administered per orally; settings: po
Rattus norvegicus [10] = assay: Ability to inhibit gastric irritation in rat at dose 400 mg/Kg administered per orally; format: functional; settings: Stomach, po
Method in brief: as §2

Rattus norvegicus [11] = assay: Ability to inhibit gastric irritation in rat administered perorally; format: functional; settings: Stomach, po
Method in brief: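 Male Wistar rats, 150-175 g, groups of 10, fasted 48 h (water ad libitum), dosed orally (10 mL/kg) as aqueous Tween 80 suspension or emulphor/alcohol/water (1:1:8) for oils; controls got vehicle. Time response: sacrificed at 3, 5 and 7 h. Dose-response at peak time with four doses. Stomach and intestine lesions (erosion, ulcer, perforation) scored. ED50 is the dose irritating 50% of rats, by linear regression; otherwise % at stated dose.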

O=C(O)CCCc1ccc2c(c1)C(=O)c1sccc1CO2
inhibition in vivo at 25 mg/kg (Mus musculus [1]): 94%
Inhibition (Rattus norvegicus [2]): 38%

O=C1c2cc(CCO)ccc2OCc2ccsc21
inhibition in vivo at 20 mg/kg (Rattus norvegicus [3]): 62%
ED50 (Mus musculus [4]): 19.7 mg/kg

COC(=O)CCCc1ccc2c(c1)C(=O)c1sccc1CO2
ED50 (Mus musculus [4]): 10.8 mg/kg

COC(=O)COC(=O)Cc1ccc2c(c1)C(=O)c1sccc1CO2
ED50 (Mus musculus [4]): 1.5 mg/kg
inhibition in vivo at 20 mg/kg (Rattus norvegicus [5]): 43%

CCOC(=O)CCCc1ccc2c(c1)C(=O)c1sccc1CO2
ED50 (Mus musculus [4]): 8.2 mg/kg
inhibition in vivo at 20 mg/kg (Rattus norvegicus [5]): 40%

CC(=O)OCCCCc1ccc2c(c1)C(=O)c1sccc1CO2
inhibition in vivo at 20 mg/kg (Rattus norvegicus [3]): 38%
ED50 (Mus musculus [4]): 5.8 mg/kg

CC1(C)COC(Cc2ccc3c(c2)C(=O)c2sccc2CO3)=N1
inhibition in vivo at 20 mg/kg (Rattus norvegicus [3]): 49%
ED50 (Mus musculus [4]): 7.2 mg/kg

O=C(O)Cc1ccc2c(c1)C(=O)c1sccc1CO2
ED50 (Rattus norvegicus [6]): 33.7 mg/kg
ED50 (Mus musculus [4]): 3.1 mg/kg
ED50 (Rattus norvegicus [2]): 3.4 mg/kg

O=C1c2cc(CCCCOC(=O)C(F)(F)F)ccc2OCc2ccsc21
ED50 (Rattus norvegicus [7]): 16.5 mg/kg
ED50 (Mus musculus [8]): 9.1 mg/kg

CC(C)OC(=O)CCCc1ccc2c(c1)C(=O)c1sccc1CO2
ED50 (Mus musculus [4]): 8.5 mg/kg
inhibition in vivo at 20 mg/kg (Rattus norvegicus [5]): 44%

CC(=O)OCCc1ccc2c(c1)C(=O)c1sccc1CO2
ED50 (Rattus norvegicus [6]): 175 mg/kg
inhibition in vivo at 25 mg/kg (Mus musculus [9]): 52%
ED50 (Rattus norvegicus [2]): 11.4 mg/kg

CCC(=O)OCCc1ccc2c(c1)C(=O)c1sccc1CO2
inhibition in vivo at 20 mg/kg (Rattus norvegicus [3]): 35%
inhibition in vivo at 25 mg/kg (Mus musculus [9]): 22%

CC(C)(CO)NC(=O)Cc1ccc2c(c1)C(=O)c1sccc1CO2
inhibition in vivo at 20 mg/kg (Rattus norvegicus [3]): 21%
inhibition in vivo at 25 mg/kg (Mus musculus [9]): 19%

O=C1c2cc(CCCCO)ccc2OCc2ccsc21
inhibition in vivo at 400 mg/kg (Rattus norvegicus [10]): 40%
ED50 (Mus musculus [4]): 7.4 mg/kg
ED50 (Rattus norvegicus [2]): 8.6 mg/kg

CC(C)(C)OC(=O)CCCc1ccc2c(c1)C(=O)c1sccc1CO2
inhibition in vivo at 25 mg/kg (Mus musculus [9]): 93%
inhibition in vivo at 20 mg/kg (Rattus norvegicus [5]): 49%

COc1ccc2c(c1)c(CC(=O)O)c(C)n2C(=O)c1ccc(Cl)cc1 [INDOMETHACIN]
ED50 (Rattus norvegicus [7]): 4.4 mg/kg
ED50 (Mus musculus [8]): 0.7 mg/kg
ED50 (Rattus norvegicus [11]): 1.8 mg/kg
